This is an account of results in ChEMBL document CHEMBL4052757, “Bistacrines as potential antitrypanosomal agents” (Bioorg Med Chem, 2017).

Series [1] concerns Trypanosoma brucei brucei. In words: Antitrypanosomal activity against Trypanosoma brucei brucei TC221 after 72 hrs by alamar blue assay. The series is classed as functional. To be noted: TC221, 72 h. The method, boiled down:
(§1)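 T. b. brucei TC221 bloodstream-form proliferation measured by alamarBlue (resazurin reduced to resorufin by living cells); 48 h and 72 h read-outs. IC50 derived per Räz et al. method; each compound tested in duplicate, mean of two values.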
(In general: Alamar Blue is a resazurin reagent that responds to reducing activity.)

Series [2] relates to Trypanosoma brucei brucei. In words: Antitrypanosomal activity against Trypanosoma brucei brucei TC221 after 48 hrs by alamar blue assay. Type of series: functional. To be noted: TC221, 48 h. The method, boiled down:
as §1

Series [3] has as its system J774.1. In words: Cytotoxicity against mouse J774.1 cells after 24 hrs by alamar blue assay. Type of series: cell-based. To be noted: J774.1, 24 h.
The nature of series [4]: Selectivity index, ratio of IC50 for mouse J774.1 cells to IC50 for Trypanosoma brucei brucei TC221 measured after 48 hrs. Type of series: toxicity. To be noted: J774.1 cells (versus Trypanosoma brucei brucei TC221), read-out: Ratio IC50. The method, boiled down:
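Selectivity index computed as IC50 (J774.1 macrophages, alamarBlue) divided by IC50 (T. b. brucei TC221, alamarBlue); duplicate determinations, means used.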

Series [5] can be described thus: Stability of the compound. The series is classed as physicochemical.
Series [6] deals with Trypanosoma brucei. In words: Inhibition of Trypanosoma brucei trypanothione reductase at 5 uM using 100 uM trypanothione disulfide as substrate by spectrophotometric method relative to control. The method, boiled down: (§2)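 TbTryR (about 2 nM) in 40 mM HEPES, 1 mM EDTA, pH 7.5 with 100 µM NADPH; inhibitor 5 µM from DMSO stock, fixed TS2 at 100 or 40 µM; NADPH consumption followed as absorbance decrease; inhibition relative to DMSO control.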

Series [7] deals with Trypanosoma brucei. The experiment in a line: Inhibition of Trypanosoma brucei trypanothione reductase at 5 uM using 40 uM trypanothione disulfide as substrate by spectrophotometric method relative to control. The method, boiled down:
as §2

Series [8] in a line: Mixed-type inhibition of Trypanosoma brucei trypanothione reductase assessed as enzyme-substrate complex using varying levels of trypanothione disulfide as substrate by Lineweaver-burk plot analysis. The method, boiled down:
(§3)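 TbTryR kinetics in HEPES/EDTA pH 7.5 with 100 µM NADPH; TS2 varied 20–200 µM at several inhibitor levels, DMSO control; Lineweaver-Burk plots; Ki and Ki' fitted.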

Series [9] can be described thus: Mixed-type inhibition of Trypanosoma brucei trypanothione reductase assessed as enzyme-substrate-inhibitor complex using varying levels of trypanothione disulfide as substrate by Lineweaver-burk plot analysis. The method, boiled down:
as §3

Series [10] has as its system Leishmania infantum. In words: Antileishmanial activity against Leishmania infantum. The series is classed as functional.
Series [11] can be described thus: Inhibition of trypanothione reductase.
In series [12] the target is Rhodesain (Trypanosoma brucei rhodesiense) (UniProt Q95PM0). In words: Inhibition of Trypanosoma brucei rhodesiense rhodesain at 20 uM using Cbz-Phe-Arg-AMC as substrate measured for 5 mins by spectrofluorometric analysis relative to control. The method, boiled down: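 Rhodesain in 50 mM sodium acetate pH 5.5 with 5 mM DTT, 5 mM EDTA, 200 mM NaCl; inhibitor 20 µM, substrate Cbz-Phe-Arg-AMC; AMC fluorescence (ex 380/em 460 nm) followed 5 min; activity from slopes of fluorescence vs time versus DMSO control; run in duplicate.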

The target in series [13] is Rhodesain (Trypanosoma brucei rhodesiense, UniProt Q95PM0). The experiment in a line: Inhibition of Trypanosoma brucei rhodesiense rhodesain using Cbz-Phe-Arg-AMC as substrate measured for 10 mins by spectrofluorometric analysis.
For series [14], the target named is Rhodesain (Trypanosoma brucei rhodesiense) (UniProt Q95PM0). In words: Inhibition of Trypanosoma brucei rhodesiense rhodesain using Cbz-Phe-Arg-AMC as substrate by spectrofluorometric analysis.
Series [15] can be described thus: Ratio of IC50 for Trypanosoma brucei rhodesiense rhodesain to IC50 for Trypanosoma brucei brucei TC221.
The target in series [16] is Trypanothione reductase (Trypanosoma cruzi) (UniProt P28593). In words: Inhibition of Trypanosoma cruzi trypanothione reductase at 5 uM using 100 uM trypanothione disulfide as substrate by spectrophotometric method relative to control. The procedure, abridged: (§4)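 TcTryR (about 2 nM) in 40 mM HEPES, 1 mM EDTA, pH 7.5, 100 µM NADPH; inhibitor at fixed 2 or 5 µM (screening range 1–5 µM) from DMSO stock; TS2 fixed at 40 or 100 µM; absorbance decrease monitored; percent inhibition versus DMSO control.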

Series [17] shares this target. The experiment in a line: Inhibition of Trypanosoma cruzi trypanothione reductase at 5 uM using 40 uM trypanothione disulfide as substrate by spectrophotometric method relative to control. The procedure, abridged: as §4
Series [18] shares this target. The experiment in a line: Inhibition of Trypanosoma cruzi trypanothione reductase at 2 uM using 100 uM trypanothione disulfide as substrate by spectrophotometric method relative to control. The procedure, abridged: as §4
For series [19] the target is unchanged. The experiment in a line: Inhibition of Trypanosoma cruzi trypanothione reductase at 2 uM using 40 uM trypanothione disulfide as substrate by spectrophotometric method relative to control. The procedure, abridged: as §4
For series [20] the target is unchanged. In words: Inhibition of Trypanosoma cruzi trypanothione reductase at 50 uM using 100 uM trypanothione disulfide as substrate by spectrophotometric method relative to control.
The target in series [21] is Rhodesain (Trypanosoma brucei rhodesiense) (UniProt Q95PM0). In words: Inhibition of Trypanosoma brucei rhodesiense rhodesain assessed as second-order rate constant using Cbz-Phe-Arg-AMC as substrate measured for 10 mins by spectrofluorometric analysis.

Molecules are shown by their SMILES. Active and inactive are the calls of the source. The rule behind the calls is not given here.

Trypanothione reductase (Trypanosoma cruzi), sequence (P28593 whole entry, looked up): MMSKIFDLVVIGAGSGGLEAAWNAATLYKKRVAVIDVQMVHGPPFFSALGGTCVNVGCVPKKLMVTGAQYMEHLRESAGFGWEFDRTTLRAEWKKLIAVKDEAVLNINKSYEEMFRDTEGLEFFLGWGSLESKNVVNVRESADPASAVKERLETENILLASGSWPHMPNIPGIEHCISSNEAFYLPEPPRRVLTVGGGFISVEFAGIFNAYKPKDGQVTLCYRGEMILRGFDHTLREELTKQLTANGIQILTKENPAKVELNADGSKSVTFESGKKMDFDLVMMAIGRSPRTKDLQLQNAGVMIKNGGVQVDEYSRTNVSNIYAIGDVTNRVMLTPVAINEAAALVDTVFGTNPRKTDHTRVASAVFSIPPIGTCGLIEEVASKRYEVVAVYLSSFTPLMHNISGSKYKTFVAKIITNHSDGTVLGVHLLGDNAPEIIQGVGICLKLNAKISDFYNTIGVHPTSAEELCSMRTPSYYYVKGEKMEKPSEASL
Rhodesain, sequence (Q95PM0 whole entry): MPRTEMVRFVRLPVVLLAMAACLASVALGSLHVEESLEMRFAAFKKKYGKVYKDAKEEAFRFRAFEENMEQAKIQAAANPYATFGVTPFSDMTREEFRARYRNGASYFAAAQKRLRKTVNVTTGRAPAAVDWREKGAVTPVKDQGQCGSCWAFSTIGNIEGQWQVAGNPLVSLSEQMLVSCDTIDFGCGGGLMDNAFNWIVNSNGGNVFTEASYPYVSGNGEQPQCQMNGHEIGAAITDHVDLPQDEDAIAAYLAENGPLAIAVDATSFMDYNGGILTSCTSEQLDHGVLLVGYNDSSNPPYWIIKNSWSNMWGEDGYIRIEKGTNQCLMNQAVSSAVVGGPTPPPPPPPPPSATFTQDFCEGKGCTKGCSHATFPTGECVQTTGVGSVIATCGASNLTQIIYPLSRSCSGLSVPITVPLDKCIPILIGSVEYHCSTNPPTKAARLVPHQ
Rhodesain (Trypanosoma brucei rhodesiense), sequence (Q95PM0 1-450): as the sequence (Q95PM0 whole entry) above

Turning to `C1=Cc2c(nc3ccccc3c2NCCCCCCCNc2c3c(nc4ccccc24)CCC=C3)CC1`, the results for the IC50 in series [1], in series [2] and in series [3] were 10 nM, 10 nM and 1500 nM, respectively. Further, the selectivity ratio at 48 h in series [4] worked out at 152. Further, in [5], the Stability entry was “Stable”. Besides, the inhibition in series [6] came to 53%; in series [7] it was 47%. Moreover, the values for the Ki in [8] and in [9] were 1200 nM and 12000 nM, respectively. The outcome in [10] was Active. Moreover, in [11], the inhibition entry is “Active”.

For `CC1CCc2c(nc3ccc([N+](=O)[O-])cc3c2NCCCCCCNc2c3c(nc4ccc([N+](=O)[O-])cc24)CC(C)CC3)C1` (stereo unspecified), the IC50 in [1] was found to be 680 nM; in [2] it was 620 nM; in [13], 5800 nM. For the same compound, in series [4], the selectivity ratio at 48 h was 38.5. The inhibition in series [12] was 82%; in series [14], “Dose-dependent effect”. Moreover, the Ratio IC50 in [15] came to 10. Further, the outcome in series [10] was Active. Moreover, the inhibition entry in series [11] was “Active”.

Regarding `c1ccc2c(NCCCCCCCCNc3c4c(nc5ccccc35)CCCC4)c3c(nc2c1)CCCC3`, the results for the IC50 in [1], in [2] and in series [13] were 660 nM, 400 nM and 16900 nM, respectively. Besides, the inhibition in [12] is 87%; in [14], “Dose-dependent effect”; in series [16], 64.4 to 68.5%; in [17], 73.3 to 78.3%; in [18], 28.8 to 32.9%; in series [19], 45 to 46.7%. The inhibition in series [20] was found to be 100%. In [10], the outcome was Active.

Turning to `c1ccc2c(NCCCCCCCNc3c4c(nc5ccccc35)CCCC4)c3c(nc2c1)CCCC3`, the IC50 in series [1] stood at 590 nM; in series [2], 160 nM. For the same compound, the inhibition in series [12] is 44%; in series [16], 51 to 55%; in series [17], 66.4%; in [18], 23.2 to 25.8%; in [19], 34.4 to 37.8%; in series [6], 53%. The compound also displayed an inhibition in series [7] of 66%. Also, the outcome in series [10] was Active.

Regarding `Clc1ccc2c(NCCCCCCNc3c4c(nc5cc(Cl)ccc35)CCCC4)c3c(nc2c1)CCCC3`, the half-inhibitory concentration (IC50) in series [1] came out at 710 nM; in [2] it was 640 nM; in series [3] it was 2800 nM; in series [13] it was 7400 nM. Besides, in [4], the selectivity ratio at 48 h worked out at 4.4. For the same compound, the inhibition was 61% in series [12] and “Dose-dependent effect” in series [14]. Also, in series [15], the Ratio IC50 is 10. For the same compound, the result in series [10] was Active. The inhibition entry in series [11] was “Active”.

In the case of `c1ccc2c(NCCCCCCNc3c4c(nc5ccccc35)CCCC4)c3c(nc2c1)CCCC3`, the IC50 in [1] stood at 330 nM; in [2] it was 260 nM; in [3], 3000 nM. The inhibition in series [12] is 25%; in series [16], 45.2 to 47.9%; in series [17], 56.6 to 57.5%; in series [18], 15.1%; in [19] it was 27.5 to 29.2%. For the same compound, the result in [10] was Active.

As to `CN1CCN(C(=O)N[C@@H](Cc2ccccc2)C(=O)N[C@H](/C=C/S(=O)(=O)c2ccccc2)CCc2ccccc2)CC1`, in series [21], the K amounted to 500000 M⁻¹ s⁻¹.

One may read the IC50 as the concentration needed to halve the response being measured. As a reminder, the inhibition is the change of the read-out against control, counted positive when it falls. The term Ki denotes the equilibrium dissociation constant of an inhibitor or competing ligand from its target.
